Laboratory results as given in ChEMBL document CHEMBL1149189, “In vitro antimalarial activity of a series of cationic 2,2'-bipyridyl- and 1,10-phenanthrolineplatinum(II) benzoylthiourea complexes” (J Med Chem, 2004).
Structures can show the parent of a compound that is named as a salt.

system: Ferriprotoporphyrin IX; conditions: not given

Row | Log K | Compound
1 | No association | Cc1ccnc(-c2cc(C)ccn2)c1
2 | No association | O=C(NC(=S)N(CCO)CCO)c1ccccc1
3 | No association | c1ccc(-c2ccccn2)nc1

system: CHO; test: In vitro cytotoxicity against CHO cells was determined using MTT colorimetric assay; assay type: functional, cell-based; conditions: Cricetulus griseus
Method in brief: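 Chinese hamster ovary cells; MTT colorimetric read-out. Compounds dissolved as 2 mg/mL stocks in water, then diluted in medium as six serial 10-fold dilutions, final 100 µg/mL to 1 ng/mL. Emetine dihydrochloride as positive control. IC50 from nonlinear dose–response curve fitting; mean ± standard deviation of two independent experiments, each in triplicate.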

Row | Compound | IC50
4 | CC[C@H]1CN2CCc3cc(OC)c(OC)cc3[C@@H]2C[C@@H]1C[C@H]1NCCc2cc(OC)c(OC)cc21 [EMETINE HYDROCHLORIDE] | 139 nM

system: Ferriprotoporphyrin IX; conditions: not given; remark: another data set of the same source

Row | Compound | Log K
5 | Cc1cnc2c(ccc3c(C)c(C)cnc32)c1C | 3.32
6 | O=[N+]([O-])c1cc2cccnc2c2ncccc12 | 2.88
7 | CCN(CC)CCN(CCN(CC)CC)C(=S)NC(=O)c1ccccc1 | 1.93

Results, then the compound that gave them:

Row | Log K | Compound
8 | 2.93 | Cc1cc2cccnc2c2ncccc12
9 | 3.01 | Clc1cc2cccnc2c2ncccc12
10 | 3.22 | Cc1ccnc2c1ccc1cccnc12
